According to ChEMBL document CHEMBL4261658, “4-Hydroxy-3-nitro-5-ureido-benzenesulfonamides Selectively Target the Tumor-Associated Carbonic Anhydrase Isoforms IX and XII Showing Hypoxia-Enhanced Antiproliferative Profiles” (J Med Chem, 2018):
pIC50, pKi: −log10 of the molar value.

Experiments:
MDA-MB-231 [1] = experiment: Cytotoxicity against human MDA-MB-231 cells assessed as cell viability at 200 uM after 48 hrs under hypoxic conditions by MTT assay (reference value: 100%); format: functional; conditions: MDA-MB-231, 48 h, read-out: Activity
Method in brief: (§1)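 Cells cultured in high-glucose DMEM with 20% FBS at 37 °C and 5% CO2, seeded at 1x10^4/well, then dosed 24 h later (0–200 μM) for 48 h. Hypoxia: 1% O2, 5% CO2, balance N2 in a hypoxic workstation; normoxia: 20% O2 in air, 5% CO2. MTT (1 mg/ml) for 30 min at 37 °C, formazan dissolved in DMSO, A550. Untreated control set to 100%; quadruplicates, ≥3 cell batches, mean ± S.E.M.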

HT-29 [2] = experiment: Cytotoxicity against human HT-29 cells assessed as cell viability at 100 uM after 48 hrs under normoxic conditions by MTT assay (reference value: 100%); format: functional; conditions: Homo sapiens, HT-29, 48 h; read-out: Activity; method in brief: as §1
PC-3 [3] = experiment: Cytotoxicity against human PC3 cells assessed as reduction in cell viability after 48 hrs under normoxic conditions by MTT assay; format: functional, cell-based; conditions: for pIC50: PC-3, 48 h; method in brief: as §1
PC-3 [4] = experiment: Cytotoxicity against human PC3 cells assessed as cell viability at 200 uM after 48 hrs under normoxic conditions by MTT assay (reference value: 100%); format: functional; conditions: PC-3, 48 h, read-out: Activity; method in brief: as §1
MDA-MB-231 [5] = experiment: Cytotoxicity against human MDA-MB-231 cells assessed as reduction in cell viability after 48 hrs under normoxic conditions by MTT assay; format: functional, cell-based; conditions: for pIC50: MDA-MB-231, 48 h; method in brief: as §1
HT-29 [6] = experiment: Cytotoxicity against human HT-29 cells assessed as reduction in cell viability after 48 hrs under normoxic conditions by MTT assay; format: functional, cell-based; conditions: for pIC50: HT-29, 48 h; method in brief: as §1
MDA-MB-231 [7] = experiment: Cytotoxicity against human MDA-MB-231 cells assessed as cell viability at 30 uM after 48 hrs under hypoxic conditions by MTT assay (reference value: 100%); format: functional; conditions: MDA-MB-231, 48 h, read-out: Activity; method in brief: as §1
PC-3 [8] = experiment: Cytotoxicity against human PC3 cells assessed as cell viability at 100 uM after 48 hrs under normoxic conditions by MTT assay (reference value: 100%); format: functional; conditions: PC-3, 48 h, read-out: Activity; method in brief: as §1
PC-3 [9] = experiment: Cytotoxicity against human PC3 cells assessed as cell viability at 200 uM after 48 hrs under hypoxic conditions by MTT assay (reference value: 100%); format: functional; conditions: PC-3, 48 h, read-out: Activity; method in brief: as §1
PC-3 [10] = experiment: Cytotoxicity against human PC3 cells assessed as reduction in cell viability after 48 hrs under hypoxic conditions by MTT assay; format: functional, cell-based; conditions: for pIC50: PC-3, 48 h; method in brief: as §1
MDA-MB-231 [11] = experiment: Cytotoxicity against human MDA-MB-231 cells assessed as cell viability at 100 uM after 48 hrs under hypoxic conditions by MTT assay (reference value: 100%); format: functional; conditions: MDA-MB-231, 48 h, read-out: Activity; method in brief: as §1
PC-3 [12] = experiment: Cytotoxicity against human PC3 cells assessed as cell viability at 100 uM after 48 hrs under hypoxic conditions by MTT assay (reference value: 100%); format: functional; conditions: PC-3, 48 h, read-out: Activity; method in brief: as §1
HT-29 [13] = experiment: Cytotoxicity against human HT-29 cells assessed as cell viability at 30 uM after 48 hrs under hypoxic conditions by MTT assay (reference value: 100%); format: functional; conditions: Homo sapiens, HT-29, 48 h; read-out: Activity; method in brief: as §1
MDA-MB-231 [14] = experiment: Cytotoxicity against human MDA-MB-231 cells assessed as cell viability at 200 uM after 48 hrs under normoxic conditions by MTT assay (reference value: 100%); format: functional; conditions: MDA-MB-231, 48 h, read-out: Activity; method in brief: as §1
HT-29 [15] = experiment: Cytotoxicity against human HT-29 cells assessed as cell viability at 100 uM after 48 hrs under hypoxic conditions by MTT assay (reference value: 100%); format: functional; conditions: Homo sapiens, HT-29, 48 h; read-out: Activity; method in brief: as §1
MDA-MB-231 [16] = experiment: Cytotoxicity against human MDA-MB-231 cells assessed as reduction in cell viability after 48 hrs under hypoxic conditions by MTT assay; format: functional, cell-based; conditions: for pIC50: MDA-MB-231, 48 h; method in brief: as §1
Carbonic anhydrase 9 = Carbonic anhydrase 9 (Homo sapiens, UniProt Q16790); experiment: Inhibition of carbonic anhydrase 9 (unknown origin) preincubated for 15 mins by stopped flow CO2 hydration assay
MDA-MB-231 [17] = experiment: Cytotoxicity against human MDA-MB-231 cells assessed as cell viability at 30 uM after 48 hrs under normoxic conditions by MTT assay (reference value: 100%); format: functional; conditions: MDA-MB-231, 48 h, read-out: Activity; method in brief: as §1
PC-3 [18] = experiment: Cytotoxicity against human PC3 cells assessed as cell viability at 30 uM after 48 hrs under hypoxic conditions by MTT assay (reference value: 100%); format: functional; conditions: PC-3, 48 h, read-out: Activity; method in brief: as §1
HT-29 [19] = experiment: Cytotoxicity against human HT-29 cells assessed as cell viability at 200 uM after 48 hrs under hypoxic conditions by MTT assay (reference value: 100%); format: functional; conditions: Homo sapiens, HT-29, 48 h; read-out: Activity; method in brief: as §1
Carbonic anhydrase 12 = Carbonic anhydrase 12 (Homo sapiens, UniProt O43570)
HT-29 [20] = experiment: Cytotoxicity against human HT-29 cells assessed as cell viability at 30 uM after 48 hrs under normoxic conditions by MTT assay (reference value: 100%); format: functional; conditions: Homo sapiens, HT-29, 48 h; read-out: Activity; method in brief: as §1
HT-29 [21] = experiment: Cytotoxicity against human HT-29 cells assessed as cell viability at 200 uM after 48 hrs under normoxic conditions by MTT assay (reference value: 100%); format: functional; conditions: Homo sapiens, HT-29, 48 h; read-out: Activity; method in brief: as §1
HT-29 [22] = experiment: Cytotoxicity against human HT-29 cells assessed as reduction in cell viability after 48 hrs under hypoxic conditions by MTT assay; format: functional, cell-based; conditions: for pIC50: HT-29, 48 h; method in brief: as §1
PC-3 [23] = experiment: Cytotoxicity against human PC3 cells assessed as cell viability at 30 uM after 48 hrs under normoxic conditions by MTT assay (reference value: 100%); format: functional; conditions: PC-3, 48 h, read-out: Activity; method in brief: as §1
MDA-MB-231 [24] = experiment: Cytotoxicity against human MDA-MB-231 cells assessed as cell viability at 100 uM after 48 hrs under normoxic conditions by MTT assay (reference value: 100%); format: functional; conditions: MDA-MB-231, 48 h, read-out: Activity; method in brief: as §1

Chain of Carbonic anhydrase 12 (O43570 whole entry): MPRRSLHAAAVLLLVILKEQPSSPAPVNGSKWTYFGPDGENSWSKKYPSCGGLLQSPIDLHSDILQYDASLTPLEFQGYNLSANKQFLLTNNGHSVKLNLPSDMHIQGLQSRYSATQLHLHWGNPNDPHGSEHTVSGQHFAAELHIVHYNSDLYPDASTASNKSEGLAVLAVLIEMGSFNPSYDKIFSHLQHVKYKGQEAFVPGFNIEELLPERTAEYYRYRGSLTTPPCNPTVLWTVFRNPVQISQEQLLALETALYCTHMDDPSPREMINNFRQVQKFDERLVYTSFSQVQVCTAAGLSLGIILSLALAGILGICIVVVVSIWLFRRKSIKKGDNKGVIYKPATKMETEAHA

Row | Compound | viability at 200 µM (MDA-MB-231 [1]) [%] | viability at 100 µM (HT-29 [2]) [%] | viability at 200 µM (PC-3 [4]) [%] | viability at 30 µM (MDA-MB-231 [7]) [%] | viability at 100 µM (PC-3 [8]) [%] | viability at 200 µM (PC-3 [9]) [%] | viability at 100 µM (MDA-MB-231 [11]) [%] | viability at 100 µM (PC-3 [12]) [%] | viability at 30 µM (HT-29 [13]) [%] | viability at 200 µM (MDA-MB-231 [14]) [%] | viability at 100 µM (HT-29 [15]) [%] | pKi (Carbonic anhydrase 9) | viability at 30 µM (MDA-MB-231 [17]) [%] | viability at 30 µM (PC-3 [18]) [%] | viability at 200 µM (HT-29 [19]) [%] | pKi (Carbonic anhydrase 12) | viability at 30 µM (HT-29 [20]) [%] | viability at 200 µM (HT-29 [21]) [%] | viability at 30 µM (PC-3 [23]) [%] | viability at 100 µM (MDA-MB-231 [24]) [%] | further results
1 | NS(=O)(=O)c1cc(NC(=O)c2ccc(F)cc2)c(OC(=O)c2ccc(F)cc2)c([N+](=O)[O-])c1 | 13 | 5.7 | 10.2 | 92.9 | 13.9 | 15.6 | 13.3 | 29.9 | 96.6 | 85.8 | 24.2 | 7.00 | 89.5 | 95.7 | 8.4 | 6.68 | 62.8 | 6.6 | 51.6 | 89.3 | Activity (PC-3 [3]): Dose-dependent effect; pIC50 (PC-3 [3]): 4.51; Activity (MDA-MB-231 [5]): Dose-dependent effect; pIC50 (MDA-MB-231 [5]): < 3.70; Activity (HT-29 [6]): Dose-dependent effect; pIC50 (HT-29 [6]): 4.39; Activity (PC-3 [10]): Dose-dependent effect; pIC50 (PC-3 [10]): 4.25; Activity (MDA-MB-231 [16]): Dose-dependent effect; pIC50 (MDA-MB-231 [16]): 4.28; Activity (HT-29 [22]): Dose-dependent effect; pIC50 (HT-29 [22]): 4.23
2 | NS(=O)(=O)c1cc([N+](=O)[O-])c(OC(=O)c2ccccc2)c([N+](=O)[O-])c1 | – | – | – | – | – | – | – | – | – | – | – | 7.05 | – | – | – | 7.15 | – | – | – | – | –
3 | NS(=O)(=O)c1ccc(NC(=O)Nc2ccc(F)cc2)cc1 [SLC-0111] | 103 | 50.3 | 83.1 | 103 | 109 | 95.8 | 107 | 106 | 85.3 | 56.9 | 71.5 | – | 83.4 | 90.8 | 56.4 | – | 62.4 | 35.6 | 109 | 86.6 | –
4 | Nc1cc(S(N)(=O)=O)cc([N+](=O)[O-])c1O | 60.2 | 107 | 92.3 | 81.3 | 91.8 | 55.3 | 72.8 | 58.4 | 108 | 78.8 | 93.2 | 6.68 | 93 | 81.8 | 100 | 6.70 | 95.7 | 105 | 69.7 | 81.4 | Activity (PC-3 [3]): Dose-dependent effect; pIC50 (PC-3 [3]): < 3.70; Activity (MDA-MB-231 [5]): Dose-dependent effect; pIC50 (MDA-MB-231 [5]): < 3.70; Activity (HT-29 [6]): Dose-dependent effect; pIC50 (HT-29 [6]): < 3.70; Activity (PC-3 [10]): Dose-dependent effect; pIC50 (PC-3 [10]): < 3.70; Activity (MDA-MB-231 [16]): Dose-dependent effect; pIC50 (MDA-MB-231 [16]): < 3.70; Activity (HT-29 [22]): Dose-dependent effect; pIC50 (HT-29 [22]): < 3.70
5 | CC(=O)OC[C@@H]1O[C@@H](OC(C)=O)[C@@H](NC(=O)Nc2cc(S(N)(=O)=O)cc([N+](=O)[O-])c2O)[C@H](OC(C)=O)[C@H]1OC(C)=O | 65.9 | 100 | 68.3 | 99.5 | 67.5 | 70.6 | 90.7 | 85.2 | 95.6 | 103 | 79.8 | 6.54 | 100 | 91.5 | 84.8 | 6.10 | 111 | 103 | 59.6 | 111 | Activity (PC-3 [3]): Dose-dependent effect; pIC50 (PC-3 [3]): < 3.70; Activity (MDA-MB-231 [5]): Dose-dependent effect; pIC50 (MDA-MB-231 [5]): < 3.70; Activity (HT-29 [6]): Dose-dependent effect; pIC50 (HT-29 [6]): < 3.70; Activity (PC-3 [10]): Dose-dependent effect; pIC50 (PC-3 [10]): < 3.70; Activity (MDA-MB-231 [16]): Dose-dependent effect; pIC50 (MDA-MB-231 [16]): < 3.70; Activity (HT-29 [22]): Dose-dependent effect; pIC50 (HT-29 [22]): < 3.70
6 | NS(=O)(=O)c1cc(NC(=O)Nc2ccc(F)cc2)c(O)c([N+](=O)[O-])c1 | 61.7 | 112 | 56.2 | 84.8 | 71.7 | 23.5 | 68.4 | 61.3 | 90.8 | 90.3 | 88.2 | 6.47 | 100 | 83 | 79.3 | 6.30 | 110 | 107 | 86.9 | 92.8 | Activity (PC-3 [3]): Dose-dependent effect; pIC50 (PC-3 [3]): < 3.70; Activity (MDA-MB-231 [5]): Dose-dependent effect; pIC50 (MDA-MB-231 [5]): < 3.70; Activity (HT-29 [6]): Dose-dependent effect; pIC50 (HT-29 [6]): < 3.70; Activity (PC-3 [10]): Dose-dependent effect; pIC50 (PC-3 [10]): 3.87; Activity (MDA-MB-231 [16]): Dose-dependent effect; pIC50 (MDA-MB-231 [16]): < 3.70; Activity (HT-29 [22]): Dose-dependent effect; pIC50 (HT-29 [22]): < 3.70
7 | NS(=O)(=O)c1cc(O)c(O)c([N+](=O)[O-])c1 | – | – | – | – | – | – | – | – | – | – | – | 6.62 | – | – | – | 7.05 | – | – | – | – | –
